Shown are actives, neighbours in structure and some others; about 3.1% of the full set was active somewhere.
KCNK9 block: KCNK9 potassium channel inhibitors, primary screen, HEK293 cells, thallium flux | hit rate 1.2% among 310,000 | Potassium channel subfamily K member 9 (Homo sapiens), Q9NPC2 | FluxOR thallium flux fluorescence; active compounds read low | B-score at 10 µM;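 active means ratio B-score over 3 SD below the library mean, with starting fluorescence within 5 SD of its mean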;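 further: negative B-score means less thallium flux so channel inhibition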
KCNQ1 block: inhibitors of human KCNQ1 channel, primary screen, cell-based, thallium flux, high-throughput | hit rate 1.3% among 310,000 | CHO-K1 KCNQ1, FluxOR thallium flux fluorescence; active compounds read high | AID 2642, 2010 | B-score at 10 µM;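 active means compounds whose thallium flux B-score, printed positive for inhibition, exceeds three library SD while starting fluorescence stays within three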;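 further: channel opened by potassium depolarization with thallium stimulus after 20 min compound exposure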
hERG protect: hERG rescue from dofetilide block, primary screen, cell-based, CHO-hERG, FluxOR thallium flux, dofetilide IC70; Voltage-gated inwardly rectifying potassium channel KCNH2 (Homo sapiens), Q12809; dofetilide IC70 present; activation (rescue from dofetilide block), less the hit threshold, % at 10 µM; hit rate 0.51% among 310,000;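 active means activation above the mean of controls blocked by dofetilide plus 5 SD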;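 further: thallium influx through hERG after potassium depolarization seen as dye fluorescence rise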
KCNK3 block: human KCNK3 channel inhibitors, primary screen, CHO cells, FluxOR thallium flux, B-score. AID 602410, 2012. hit rate 0.84% among 340,000. B-score at 10 µM. FluxOR fluorescence; active compounds read low. Potassium channel subfamily K member 3 (Homo sapiens), O14649;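 active means B-score under library mean minus 4 SD, starting fluorescence ratio at most library mean plus 5 SD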;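 further: more negative B-score means stronger inhibition of thallium flux through KCNK3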
Target sequence (O14649 whole entry, looked up): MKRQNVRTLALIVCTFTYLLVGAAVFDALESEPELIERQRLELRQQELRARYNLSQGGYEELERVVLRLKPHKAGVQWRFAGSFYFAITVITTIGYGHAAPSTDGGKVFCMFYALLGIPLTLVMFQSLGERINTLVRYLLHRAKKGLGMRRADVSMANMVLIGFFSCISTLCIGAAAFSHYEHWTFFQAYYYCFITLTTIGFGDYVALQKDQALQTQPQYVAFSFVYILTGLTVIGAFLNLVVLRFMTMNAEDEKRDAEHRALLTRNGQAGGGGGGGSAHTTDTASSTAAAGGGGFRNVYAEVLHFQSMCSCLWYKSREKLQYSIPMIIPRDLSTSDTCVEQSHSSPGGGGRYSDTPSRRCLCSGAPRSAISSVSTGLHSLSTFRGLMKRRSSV
KCNQ1 pot: potentiators or activators of KCNQ1 channel, primary screen, cell-based, thallium flux, high-throughput. Potassium voltage-gated channel subfamily KQT member 1 (Homo sapiens), P51787. CHO-K1 KCNQ1, thallium flux FluxOR fluorescence; active compounds read high. B-score at 10 µM. hit rate 0.35% among 310,000. AID 2648, 2010;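 active means fluorescence ratio B-score, a plate-corrected score, at least three library SD, with initial intensity B-score within 5 SD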
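Material: CHO-K1 cells stably expressing KCNQ1. Medium: assay buffer for compound exposure, DMSO matched across wells. Reagent: K+/Tl+ depolarizing stimulus. Compound dosing: single-concentration screen. Times: 37 °C overnight plating, 90-min dark dye load, 20-min compound pretreatment. Technique: FluxOR Tl+ flux fluorescence.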
KCNK9 block conf: KCNK9 potassium channel inhibitors, confirmation, HEK293 cells, thallium flux, duplicate | shares compounds with KCNK9 block | FluxOR thallium flux fluorescence | inhibition, % at 10 µM | hit rate 43% among 4,900;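 active means thallium signal inhibited by more than 5 SD of the compound-free buffer control wells, on both duplicate plates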;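 further: 0% = assay buffer control wells without compound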
Kir2-1 spec: mouse Kir2.1 channel inhibition, confirmation, selectivity assay for KCNK9 modulator project, cell-based, HEK293, thallium flux; shares compounds with KCNK9 block; Kir2.1 cells, FluxOR thallium flux fluorescence; inhibition, % at 10 µM; hit rate 4% among 4,900; AID 492993, 2010;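 active means thallium signal drop more than 5 SD beyond the mean of the no-compound control wells, seen in both duplicate plates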;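 further: signal is fluorescence rise after thallium addition divided by baseline fluorescence; plate controls were assay buffer only for no effect and full block by chlorpromazine control for full effect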
KCNK9 uninduced: thallium flux in non-induced HEK293 cells, confirmation, counter-screen for KCNK9 inhibitor project, cell-based, second counter screen, non-induced KCNK9-HEK293. shares compounds with KCNK9 block. FluxOR thallium flux. inhibition, % at 10 µM. hit rate 40% among 4,900. AID 492997, 2010;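 active means thallium signal drop beyond 5 SD of the untreated control mean, on both duplicate plates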;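 further: plate controls were buffer only IC0 wells for no effect and SID17386958 at its maximal inhibitory level for full effect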
KCNK3 confirm: retest of human KCNK3 channel inhibitors, confirmation, CHO cells, FluxOR thallium flux, triplicate; shares compounds with KCNK3 block; FluxOR fluorescence; 0% buffer, 100% carvedilol maximal block; ratio percent of control, % at 10 µM; hit rate 99% among 2,400; AID 651638, 2012;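 active means ratio percent of control, averaged over triplicates, above buffer control mean plus 5 SD, cut at about 64% in these data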;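 further: ratio is the fluorescence rise from min to max over baseline after thallium stimulus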
KCNK3 noninduced: thallium flux inhibition in non-induced cells, primary screen, counter-screen for KCNK3 inhibitor project, cell-based, non-induced KCNK3 line, FluxOR thallium, triplicate; AID 651747, 2012; hit rate 40% among 2,400; non-induced KCNK3 parental cells; active compounds read low; thallium flux ratio (lower = more inhibition) at 10 µM; shares compounds with KCNK3 block;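 active means thallium flux ratio, averaged over three wells, more than 5 SD below the buffer control mean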;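 further: host cells are CHO cells without KCNK3 induction; ratio is peak minus trough fluorescence over baseline then normalized to buffer controls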
Numbers without * were called inactive; i = inactive; . = no result shown.

SMILES	KCNK9 block	KCNQ1 block	hERG protect	KCNK3 block	KCNQ1 pot	KCNK9 block conf	Kir2-1 spec	KCNK9 uninduced	others
CCCCC/C(=N\O)c1c[nH]c2ccccc12	-13*	i	-6	i	i	56%*	i	25%*
COc1cc(CN2CC=C(c3ccc(F)cc3)CC2)cc(OC)c1	i	i	-6	i	i	.	.	.
CCc1nn(CC(=O)N2CCC3(CC2)OCCO3)c(=O)c2cccn12	i	i	0	i	i	.	.	.
COC(=O)C1=C(c2ccc(-c3ccccc3)c(F)c2)C[C@@H]2CC[C@H]1N2C(=O)NCCc1ccccc1	.	.	.	i	.	.	.	.
Oc1c(Cl)c(Cl)c(Cl)c(Cl)c1Cl	i	i	-14	i	i	i	i	i
O=C(c1ccccc1F)c1cn(Cc2ccc(F)cc2)c2ccccc12	-8.7*	i	-6	i	i	50%*	i	34%*
NC(N)=N/N=C/c1cn(-c2ccccc2)nc1-c1cccs1	-9.2*	9*	-30	-12*	i	54%*	50%*	i	KCNK3 confirm=101*;KCNK3 noninduced=i
Cc1ccc(NS(=O)(=O)c2ccc(OCC(=O)N3CCN(C)CC3)cc2)cc1	i	i	-15	i	i	.	.	.
Cc1ccsc1C(=O)C1CCCN(Cc2cc3ccccc3o2)C1 (centres undefined)	i	i	-12	i	i	i	i	i
CCc1ccc(N2C(=O)NC(=O)/C(=C/c3cccn3CCOc3ccc(C(C)CC)cc3)C2=O)cc1 (centres undefined)	i	i	-2	i	i	i	i	i
Cn1cc(C=C(C#N)C#N)c2ccccc21	-8.4*	i	2	i	i	i	i	52%*
COc1ccccc1OCC(=O)N1CCCC(N(C)Cc2ccccc2)C1 (centres undefined)	i	i	-8	i	i	.	.	.
COc1cccc(C(=O)C2CCCN(Cc3ccc4nsnc4c3)C2)c1 (centres undefined)	i	i	-9	i	i	i	i	i
Oc1ccc(C2=CCNCC2)cc1O	i	i	-8	i	i	.	.	.
Cc1ccc(CN2CCCN(Cc3ccc(C)cc3)S2(=O)=O)cc1	i	i	-4	i	i	i	i	i
O=C(c1ccc2c(c1)OCO2)C1CCCN(Cc2c(F)cccc2Cl)C1 (centres undefined)	i	i	-11	i	i	i	i	i
O=C([O-])c1ccc(-[n+]2c(-c3ccccc3)cc(-c3ccccc3)cc2-c2ccccc2)cc1	i	i	-14	i	i	.	.	.
COc1ccc(C2SCC(=O)Nc3c2c(C)nn3-c2ccccc2)cc1 (centres undefined)	i	i	-6	i	i	.	.	.
COCCNC(=O)N1[C@H]2CC[C@@H]1C(C(=O)OC)=C(c1cccc(C#N)c1)C2	.	.	.	i	.	.	.	.
N#Cc1ncc(N=Cc2ccc(N(CCCl)CCCl)cc2)s1	.	.	.	i	.	.	.	.
CCCCNC(C)Cc1ccccc1 (centres undefined)	.	.	.	i	.	.	.	.
CN1C(=O)C(=Cc2ccccc2OCc2ccccc2Cl)C(=O)N(C)C1=O	i	i	-8	i	i	.	.	.
O=c1[nH]c(=S)n(CCC2=CCCCC2)c(O)c1/C=N/Nc1ccccc1	i	i	-13	i	i	i	i	25%*
Oc1ccccc1-[n+]1c(-c2ccccc2)cc(-c2ccccc2)c(O)c1-c1ccccc1	-8.4*	i	-6	i	i	i	i	i
O=P(Nc1cccc(F)c1)(Oc1ccccc1F)Oc1ccccc1F	-11*	i	-34	-12*	i	48%*	i	31%*	KCNK3 confirm=87*;KCNK3 noninduced=0.13*
SMILES	KCNK9 block	KCNQ1 block	hERG protect	KCNK3 block	KCNQ1 pot	KCNK9 block conf	Kir2-1 spec	KCNK9 uninduced	others
Cc1cccc2c1=NC(=O)/C(=C/c1c(O)[nH]c(=O)[nH]c1=O)C=2	i	i	-3	i	i	.	.	.
c1cc2c(cc1[C@H]1OC[C@H]3[C@@H]1CO[C@H]3c1ccc3c(c1)OCO3)OCO2	.	.	.	i	.	.	.	.
CN(C(=O)Oc1ccc(C(C)(C)C)cc1)c1ccccc1	i	i	-6	i	i	.	.	.
CN1C(=O)C(=Cc2c(OCc3cnc(Cl)s3)ccc3ccccc23)C(=O)N(C)C1=O	-15*	i	-25	-9*	i	70%*	i	27%*	KCNK3 confirm=101*;KCNK3 noninduced=i
CC(C)(C#CC(=O)O)OOC(c1ccccc1)(c1ccccc1)c1ccccc1	i	i	-13	i	i	i	i	i
Cc1cc(C)cc(N2C(=O)/C(=C\c3ccc(N4CCN(C)CC4)o3)C(=O)NC2=S)c1	-9.1*	10*	-30	i	i	55%*	34%*	70%*
Cc1cc(C)n(-c2ccc(NN=C(C#N)C#N)cc2)n1	i	i	-14	i	i	.	.	.
COc1cc(CN2CCCC(C(=O)c3sccc3C)C2)cc(Cl)c1O (centres undefined)	i	i	-10	i	i	i	i	i
CCOP(=O)(C#CC(C)(C)C)C(C)(O)c1ccccc1 (centres undefined)	i	i	-9	i	i	.	.	.
Cc1ccc(-n2nc(C)c3c2NC(=O)CSC3c2ccc3c(c2)OCO3)cc1 (centres undefined)	-13*	i	-11	i	i	36%*	i	31%*
